# Tests used:
# [1] = biological target: Dual specificity mitogen-activated protein kinase kinase 7 (Homo sapiens) (UniProt O14733); assay: Residual activity at human MKK7-beta at 10 uM in presence of 10 uM ATP relative to control
# Summary of the method: (§1)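 Single-concentration counter-screen across a panel of 80 Ser/Thr and Tyr protein kinases. Compound was tested at 10 µM with ATP at 10 µM. Activity remaining in each kinase is expressed relative to control.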
# [2] = biological target: Serine/threonine-protein kinase PAK 2 (Homo sapiens) (UniProt Q13177); assay: Residual activity at human PAK2 at 10 uM in presence of 10 uM ATP relative to control; summary of the method: as §1
# [3] = biological target: Platelet-derived growth factor receptor alpha (Homo sapiens) (UniProt P16234); assay: Residual activity at human PDGFRalpha at 10 uM in presence of 10 uM ATP relative to control; summary of the method: as §1
# [4] = biological target: Platelet-derived growth factor receptor beta (Homo sapiens) (UniProt P09619); assay: Residual activity at human PDGFRbeta at 10 uM in presence of 10 uM ATP relative to control; summary of the method: as §1
# [5] = biological target: RAC-gamma serine/threonine-protein kinase (Homo sapiens) (UniProt Q9Y243); assay: Residual activity at human PKBgamma at 10 uM in presence of 10 uM ATP relative to control; summary of the method: as §1
# [6] = biological target: Protein kinase C beta type (Homo sapiens) (UniProt P05771); assay: Residual activity at human PKCbeta2 at 10 uM in presence of 10 uM ATP relative to control; summary of the method: as §1
# [7] = biological target: Inhibitor of nuclear factor kappa-B kinase subunit beta (Homo sapiens) (UniProt O14920); assay: Residual activity at human IKK-beta at 10 uM in presence of 10 uM ATP relative to control
# Summary of the method: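 Panel of Ser/Thr and Tyr protein kinases, each tested with 10 µM compound in the presence of 10 µM ATP; activity expressed relative to control.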
# [8] = biological target: Mitogen-activated protein kinase 9 (Homo sapiens) (UniProt P45984); assay: Residual activity at human JNK2-alpha-2 at 10 uM in presence of 10 uM ATP relative to control; summary of the method: as §1
# [9] = biological target: Mitogen-activated protein kinase 1 (Homo sapiens) (UniProt P28482); assay: Residual activity at human MAPK1 at 10 uM in presence of 10 uM ATP relative to control; summary of the method: as §1
# [10] = biological target: Serine/threonine-protein kinase D1 (Homo sapiens) (UniProt Q15139); assay: Residual activity at human PKCmu at 10 uM in presence of 10 uM ATP relative to control; summary of the method: as §1
# [11] = biological target: MAP kinase-activated protein kinase 5 (Homo sapiens) (UniProt Q8IW41); assay: Residual activity at human PRAK at 10 uM in presence of 10 uM ATP relative to control; summary of the method: as §1
# [12] = biological target: Ribosomal protein S6 kinase alpha-3 (Homo sapiens) (UniProt P51812); assay: Residual activity at human Rsk3 at 10 uM in presence of 10 uM ATP relative to control; summary of the method: as §1
# [13] = biological target: Mitogen-activated protein kinase 13 (Homo sapiens) (UniProt O15264); assay: Residual activity at human SAPK4 at 10 uM in presence of 10 uM ATP relative to control; summary of the method: as §1
# [14] = test system: Monocyte; assay: Inhibition of MCP1-induced chemotaxis of mouse primary monocytes; format: functional, cell-based
# Summary of the method: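 Cells were starved and pretreated with inhibitor or DMSO, then chemotaxis was induced with MCP-1 (10^-9 M). Primary mouse monocytes: 10^7 5-day bone-marrow-derived monocytes in medium with 0.5% BSA and compound, placed in the upper chamber of a 5 µm transwell. MCP-1 plus compound in the lower chamber. After 3 h at 37 °C, 5% CO2, cells in the lower chamber were counted. IC50.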
# [15] = test system: Rattus norvegicus; assay: Half life in rat at 10 mg/kg, iv; format: ADME, organism-based; set-up: dose 10 mg/kg, route intravenous; conditions: in vivo
# Summary of the method: (§2)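 Rats given a single 10 mg/kg dose, intravenously or orally. The compound was given as its potassium salt, prepared with KOH in THF/water, for the in vivo work.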
# [16] = Half life in rat at 10 mg/kg, po; format: ADME, organism-based; set-up: dose 10 mg/kg, route oral; conditions: in vivo; summary of the method: as §2
# Sequence of Mitogen-activated protein kinase 9 (Homo sapiens) (P45984 whole entry, looked up): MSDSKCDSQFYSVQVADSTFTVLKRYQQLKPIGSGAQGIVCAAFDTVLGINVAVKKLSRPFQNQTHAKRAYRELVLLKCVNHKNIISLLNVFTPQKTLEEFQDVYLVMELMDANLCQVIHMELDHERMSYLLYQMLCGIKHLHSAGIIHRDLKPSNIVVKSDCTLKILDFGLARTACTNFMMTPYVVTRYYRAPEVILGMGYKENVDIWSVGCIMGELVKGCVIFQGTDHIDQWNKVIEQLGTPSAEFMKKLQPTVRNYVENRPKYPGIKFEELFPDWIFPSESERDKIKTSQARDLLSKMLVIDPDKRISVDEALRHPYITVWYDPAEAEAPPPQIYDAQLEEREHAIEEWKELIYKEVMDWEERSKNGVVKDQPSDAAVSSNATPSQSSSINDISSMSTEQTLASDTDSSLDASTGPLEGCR
# Sequence of RAC-gamma serine/threonine-protein kinase (Homo sapiens) (Q9Y243 whole entry): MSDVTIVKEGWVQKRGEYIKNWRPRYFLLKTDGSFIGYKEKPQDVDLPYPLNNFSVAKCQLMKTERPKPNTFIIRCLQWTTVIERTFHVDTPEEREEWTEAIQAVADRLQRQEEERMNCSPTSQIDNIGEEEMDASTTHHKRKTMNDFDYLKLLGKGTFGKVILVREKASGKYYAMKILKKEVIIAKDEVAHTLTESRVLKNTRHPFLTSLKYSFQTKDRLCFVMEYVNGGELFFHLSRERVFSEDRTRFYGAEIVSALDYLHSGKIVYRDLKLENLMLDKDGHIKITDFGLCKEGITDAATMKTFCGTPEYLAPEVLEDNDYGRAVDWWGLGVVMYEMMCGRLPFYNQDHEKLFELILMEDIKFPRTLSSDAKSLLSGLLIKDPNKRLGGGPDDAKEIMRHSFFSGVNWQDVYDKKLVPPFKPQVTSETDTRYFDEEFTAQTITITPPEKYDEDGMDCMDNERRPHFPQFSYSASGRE
# Sequence of Serine/threonine-protein kinase PAK 2 (Homo sapiens) (Q13177 whole entry): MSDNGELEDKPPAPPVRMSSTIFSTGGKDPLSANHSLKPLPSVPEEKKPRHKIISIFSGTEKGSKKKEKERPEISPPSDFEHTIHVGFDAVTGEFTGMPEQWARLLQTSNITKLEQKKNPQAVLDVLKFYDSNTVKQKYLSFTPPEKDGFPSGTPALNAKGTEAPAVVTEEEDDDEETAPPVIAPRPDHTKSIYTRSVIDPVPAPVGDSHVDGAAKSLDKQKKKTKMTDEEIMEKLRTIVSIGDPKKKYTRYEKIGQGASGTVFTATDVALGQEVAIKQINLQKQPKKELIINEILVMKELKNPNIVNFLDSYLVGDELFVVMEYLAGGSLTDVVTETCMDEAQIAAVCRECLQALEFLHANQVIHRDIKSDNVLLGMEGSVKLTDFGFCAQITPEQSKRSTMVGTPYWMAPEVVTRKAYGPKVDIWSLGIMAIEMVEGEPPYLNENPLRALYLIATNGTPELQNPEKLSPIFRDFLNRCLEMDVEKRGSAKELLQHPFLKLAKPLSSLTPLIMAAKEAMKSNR
# Sequence of Dual specificity mitogen-activated protein kinase kinase 7 (Homo sapiens) (O14733 whole entry): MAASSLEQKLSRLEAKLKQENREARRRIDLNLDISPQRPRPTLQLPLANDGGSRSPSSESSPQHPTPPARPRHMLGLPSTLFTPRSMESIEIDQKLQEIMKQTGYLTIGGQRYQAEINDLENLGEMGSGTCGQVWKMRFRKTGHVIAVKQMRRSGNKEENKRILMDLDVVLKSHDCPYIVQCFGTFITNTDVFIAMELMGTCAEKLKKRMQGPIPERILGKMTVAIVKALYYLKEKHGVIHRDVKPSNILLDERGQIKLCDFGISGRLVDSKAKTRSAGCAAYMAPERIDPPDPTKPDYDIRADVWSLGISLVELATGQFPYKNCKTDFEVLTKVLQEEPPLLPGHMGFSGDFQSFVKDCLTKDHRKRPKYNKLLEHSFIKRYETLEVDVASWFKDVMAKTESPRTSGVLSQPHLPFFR
# Sequence of Ribosomal protein S6 kinase alpha-3 (Homo sapiens) (P51812 whole entry): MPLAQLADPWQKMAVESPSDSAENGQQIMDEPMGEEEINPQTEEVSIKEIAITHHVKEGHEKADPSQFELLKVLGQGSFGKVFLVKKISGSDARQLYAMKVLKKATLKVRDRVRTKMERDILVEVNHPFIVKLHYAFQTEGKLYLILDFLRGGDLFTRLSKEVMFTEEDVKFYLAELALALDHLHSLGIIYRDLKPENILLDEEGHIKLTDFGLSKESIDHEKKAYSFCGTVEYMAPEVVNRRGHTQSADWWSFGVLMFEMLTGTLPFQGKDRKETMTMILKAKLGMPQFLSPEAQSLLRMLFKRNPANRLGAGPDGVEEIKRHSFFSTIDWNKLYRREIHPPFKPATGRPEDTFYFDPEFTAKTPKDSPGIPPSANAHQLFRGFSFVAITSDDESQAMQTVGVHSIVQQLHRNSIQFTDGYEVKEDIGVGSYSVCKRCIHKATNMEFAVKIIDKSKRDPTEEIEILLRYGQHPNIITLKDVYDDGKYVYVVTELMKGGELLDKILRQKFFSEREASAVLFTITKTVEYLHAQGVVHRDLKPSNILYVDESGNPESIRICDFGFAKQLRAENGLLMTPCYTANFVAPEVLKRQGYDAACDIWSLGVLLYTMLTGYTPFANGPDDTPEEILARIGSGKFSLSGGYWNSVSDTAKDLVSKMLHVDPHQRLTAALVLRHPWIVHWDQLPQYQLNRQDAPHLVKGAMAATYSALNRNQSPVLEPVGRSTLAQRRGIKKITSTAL
# Sequence of MAP kinase-activated protein kinase 5 (Homo sapiens) (Q8IW41 whole entry): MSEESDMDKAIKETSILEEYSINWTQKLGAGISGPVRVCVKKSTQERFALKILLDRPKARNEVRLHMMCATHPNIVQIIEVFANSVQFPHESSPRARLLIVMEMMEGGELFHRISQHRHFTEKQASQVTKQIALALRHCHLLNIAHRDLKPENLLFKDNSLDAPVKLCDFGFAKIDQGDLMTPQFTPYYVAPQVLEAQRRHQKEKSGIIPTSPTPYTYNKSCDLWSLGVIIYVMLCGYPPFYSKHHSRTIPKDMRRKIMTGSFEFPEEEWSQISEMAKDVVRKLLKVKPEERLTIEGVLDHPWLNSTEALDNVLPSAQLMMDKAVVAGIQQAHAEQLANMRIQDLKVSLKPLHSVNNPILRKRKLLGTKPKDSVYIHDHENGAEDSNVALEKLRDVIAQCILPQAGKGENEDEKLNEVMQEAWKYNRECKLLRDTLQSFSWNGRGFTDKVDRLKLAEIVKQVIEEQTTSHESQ
# Sequence of Platelet-derived growth factor receptor beta (Homo sapiens) (P09619 whole entry): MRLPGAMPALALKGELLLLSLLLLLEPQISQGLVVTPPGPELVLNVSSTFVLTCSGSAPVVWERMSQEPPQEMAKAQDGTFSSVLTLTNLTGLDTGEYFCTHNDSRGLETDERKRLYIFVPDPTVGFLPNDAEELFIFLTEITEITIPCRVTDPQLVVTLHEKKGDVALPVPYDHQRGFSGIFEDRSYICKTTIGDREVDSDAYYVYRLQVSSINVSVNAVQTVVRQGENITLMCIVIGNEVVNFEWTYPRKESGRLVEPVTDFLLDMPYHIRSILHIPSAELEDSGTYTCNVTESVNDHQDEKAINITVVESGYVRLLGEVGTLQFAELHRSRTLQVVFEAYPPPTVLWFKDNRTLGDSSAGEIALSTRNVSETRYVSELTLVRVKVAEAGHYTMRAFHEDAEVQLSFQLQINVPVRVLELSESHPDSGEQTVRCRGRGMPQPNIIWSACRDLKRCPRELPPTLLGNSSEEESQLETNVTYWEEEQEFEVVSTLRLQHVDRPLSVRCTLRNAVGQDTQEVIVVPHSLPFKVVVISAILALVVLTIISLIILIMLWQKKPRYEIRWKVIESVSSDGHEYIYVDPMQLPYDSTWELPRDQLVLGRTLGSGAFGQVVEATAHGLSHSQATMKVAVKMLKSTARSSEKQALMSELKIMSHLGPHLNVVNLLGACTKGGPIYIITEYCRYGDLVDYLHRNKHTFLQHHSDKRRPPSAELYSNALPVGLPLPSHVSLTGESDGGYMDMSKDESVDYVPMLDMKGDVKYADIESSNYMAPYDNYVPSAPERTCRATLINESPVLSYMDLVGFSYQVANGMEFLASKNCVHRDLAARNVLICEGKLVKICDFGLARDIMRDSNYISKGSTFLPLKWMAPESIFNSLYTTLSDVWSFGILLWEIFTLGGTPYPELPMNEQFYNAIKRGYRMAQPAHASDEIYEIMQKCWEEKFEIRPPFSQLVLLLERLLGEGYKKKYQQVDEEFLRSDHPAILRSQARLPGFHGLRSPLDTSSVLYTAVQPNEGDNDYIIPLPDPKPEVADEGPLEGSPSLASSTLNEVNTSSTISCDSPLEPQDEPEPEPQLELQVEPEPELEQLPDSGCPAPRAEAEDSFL
# Sequence of Protein kinase C beta type (Homo sapiens) (P05771 2-671 limits assumed): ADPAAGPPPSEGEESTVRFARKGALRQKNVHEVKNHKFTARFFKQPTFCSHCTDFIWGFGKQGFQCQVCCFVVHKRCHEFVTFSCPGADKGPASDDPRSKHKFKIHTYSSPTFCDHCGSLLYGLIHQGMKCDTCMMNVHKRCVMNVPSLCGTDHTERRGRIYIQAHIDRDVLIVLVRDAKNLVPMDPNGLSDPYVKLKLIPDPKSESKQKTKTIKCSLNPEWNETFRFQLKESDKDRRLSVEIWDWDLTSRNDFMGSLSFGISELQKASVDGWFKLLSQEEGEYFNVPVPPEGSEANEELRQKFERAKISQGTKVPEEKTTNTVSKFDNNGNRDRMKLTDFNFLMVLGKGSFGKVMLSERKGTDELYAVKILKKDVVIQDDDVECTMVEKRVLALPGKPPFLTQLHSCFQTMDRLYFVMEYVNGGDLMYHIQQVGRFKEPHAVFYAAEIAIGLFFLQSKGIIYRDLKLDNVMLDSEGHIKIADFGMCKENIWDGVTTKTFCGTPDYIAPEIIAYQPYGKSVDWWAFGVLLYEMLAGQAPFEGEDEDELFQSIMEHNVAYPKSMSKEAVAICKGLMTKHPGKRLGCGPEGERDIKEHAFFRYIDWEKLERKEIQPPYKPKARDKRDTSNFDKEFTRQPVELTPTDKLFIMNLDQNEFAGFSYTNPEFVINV
compound,measurement,setting,value
O=C1NC(=O)/C(=C/c2ccc(-c3ccc(F)cc3O)o2)S1,Activity,[1],2%
same,Activity,[2],178%
same,Activity,[3],85%
same,Activity,[4],96%
same,Activity,[5],96%
same,Activity,[6],98%
same,Activity,[7],89%
same,Activity,[8],97%
same,Activity,[9],103%
same,Activity,[10],98%
same,Activity,[11],95%
same,Activity,[12],73%
same,Activity,[13],93%
same,IC50,[14],52 µM
same,T1/2,[15],0.65 h
same,half-life,[16],1 h
